Values belong to the compound of their own block, whether it stands above or below them.
Tests used:
Caco-2 cell monolayer = experiment: Apical-to-basolateral uptake in Caco-2 differentiated monolayer; assay type: in vitro ADME, human; settings: for Conc. of aloe-emodin in basolateral side / Conc. of aloin in basolateral side: 1 hr, 37℃; for Absorption percent: Caco-2 cells over 1 hour
Procedure, shortened: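 Caco-2 (passages 26-48; high-glucose DMEM, 10% FBS, 1% nonessential amino acids) on Transwell inserts at 5×10^4 cells/cm2, 18-24 days; TEER >550 Ω·cm2. Apical compound at 5, 10, 50 µM final (DMSO, diluted in HBSS, pH 6.0); basolateral HBSS pH 7.4; 1 hr, 37℃. C18 HPLC with/without sulfatase H-5 (45 min, 37℃) gives parent and conjugates; % absorption = basolateral×100/apical concentration.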

[1] = tested on: everted gut sac (rat small intestine); experiment: Everted gut sac model uptake into serosal side; assay type: in vitro ADME; settings: 10 µM, 1 hr; Fig. 2
Procedure, shortened: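 Rats fasted overnight; small intestine flushed with 0.9% NaCl, everted in warm oxygenated TC 199 medium, filled, cut into ~2.5 cm sacs from upper/mid-jejunum (12-15 per experiment). Sacs incubated 1 hr, 37℃ in 6 ml oxygenated medium with 10 µM compound; serosal fluid collected, volume from sac weights. HPLC with/without sulfatase (difference = conjugates); uptake per mg tissue protein (modified Lowry, BSA standard).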

Conc. of aloe-emodin in basolateral side (Caco-2 cell monolayer; 5 μM apical treatment): 0.13 nmol/cm^2 culture area
Conc. of aloe-emodin in basolateral side (Caco-2 cell monolayer; 10 μM apical treatment): 0.86 nmol/cm^2 culture area
Conc. of aloe-emodin in basolateral side (Caco-2 cell monolayer; 50 μM apical treatment): 2.51 nmol/cm^2 culture area
Structure (SMILES): O=C1c2cccc(O)c2C(=O)c2c(O)cc(CO)cc21 [aloe-emodin]

Absorption percent (Caco-2 cell monolayer; 5 μM): 7.61%
Absorption percent (Caco-2 cell monolayer; 10 μM): 13.64%
Absorption percent (Caco-2 cell monolayer; 50 μM): 8.14%
Structure (SMILES): CC(=O)Cc1cc(=O)c2c(C)cc(O)c([C@@H]3O[C@H](CO)[C@@H](O)[C@H](O)[C@H]3O)c2o1 [aloesin]
% absorption in everted gut sac compared to Caco-2 monolayer [1]: more aloesin were shown to be absorbed in the gut sac compared to the Caco-2 monolayer

Conc. of aloin in basolateral side (Caco-2 cell monolayer; 5 μM apical treatment): 0.11 nmol/cm^2 culture area
Conc. of aloin in basolateral side (Caco-2 cell monolayer; 10 μM apical treatment): 0.42 nmol/cm^2 culture area
Conc. of aloin in basolateral side (Caco-2 cell monolayer; 50 μM apical treatment): 1.99 nmol/cm^2 culture area
Structure (SMILES): O=C1c2c(O)cccc2C([C@@H]2O[C@H](CO)[C@@H](O)[C@H](O)[C@H]2O)c2cc(CO)cc(O)c21 (stereo partly shown) [aloin]
